pIC50: −log10 of the molar value. Active and inactive are the calls of the source. No cut-off for these calls is given here.
test: Cytotoxicity against human HeLaS3 cells after 48 hrs by […] assay; format: functional, cell-based; conditions: HeLa S3, 48 h
Outline: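 HeLa S₃ cells seeded at 3 × 10³ cells/well and incubated overnight, then exposed to a range of compound concentrations for 48 h. WST-8 reagent added for 2 h and absorbance read at 450 nm. Viability (% control) = (sample absorbance − blank) / (0 µM well absorbance) × 100.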

| SMILES | pIC50 |
| --- | --- |
| COc1cc2c(=O)c(-c3cc(OC)c4c(c3OC)OCO4)coc2cc1OCc1ccccc1 | 6.12 |
| COc1cc2occ(-c3cc(OC)c(OC)c(OC)c3OC)c(=O)c2cc1OC | 4.66 |
| COc1cc(-c2coc3cc(OC)c(OC)c(OC)c3c2=O)c(OC)c2c1OCO2 | < 4.00 |
| COc1cc2c(=O)c(-c3cc(OC)c4c(c3OC)OCO4)coc2cc1O | < 4.00 |
| COc1cc2occ(-c3cc(OC)c4c(c3OC)OCO4)c(=O)c2cc1OC [GLAZIOVIANIN A] | 6.23 |
| C=CCOc1cc2occ(-c3cc(OC)c4c(c3OC)OCO4)c(=O)c2cc1OC | 6.72 |
| COc1cc2occ(-c3cc(OC)c4c(c3OC)OC(C)(C)O4)c(=O)c2cc1OC | < 4.00 |
| COc1cc2c(=O)c(-c3cc(OC)c4c(c3OC)OCO4)coc2cc1OC1CCCCO1 (stereo not drawn) | < 4.00 |
| COc1cc2occ(-c3ccc4c(c3)OCO4)c(=O)c2cc1OC | 4.25 |
| C#CCOc1cc2occ(-c3cc(OC)c4c(c3OC)OCO4)c(=O)c2cc1OC | 6.13 |

test: Cell cycle arrest in human HeLaS3 cells assessed as abnormal spindle structures with unaligned chromosomes at 1 uM after 18 hrs; format: functional, cell-based; conditions: HeLa S3
Outline: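 HeLa S₃ cells given 1 µM compound or DMSO for 18 h. Microtubules immunostained with anti-α-tubulin antibody (DM1A) and chromosomes stained with Hoechst 33258. Spindle structures and chromosome alignment assessed by fluorescence microscopy.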

| SMILES | Activity |
| --- | --- |
| C=CCOc1cc2occ(-c3cc(OC)c4c(c3OC)OCO4)c(=O)c2cc1OC | Active |

test: Cytotoxicity against human HeLaS3 cells after 48 hrs by […] assay relative to glaziovianin A; format: functional, HeLa S3; conditions: not given

| SMILES | Ratio |
| --- | --- |
| COc1cc2c(=O)c(-c3cc(OC)c4c(c3OC)OCO4)coc2cc1OCc1ccccc1 | 0.79 |
| COc1cc2occ(-c3cc(OC)c(OC)c(OC)c3OC)c(=O)c2cc1OC | 0.027 |
| C=CCOc1cc2occ(-c3cc(OC)c4c(c3OC)OCO4)c(=O)c2cc1OC | 3.1 |
| COc1cc2occ(-c3ccc4c(c3)OCO4)c(=O)c2cc1OC | 0.01 |
| C#CCOc1cc2occ(-c3cc(OC)c4c(c3OC)OCO4)c(=O)c2cc1OC | 0.8 |

test: Cell cycle arrest in human HeLaS3 cells assessed as accumulation at M phase at 1 uM after 18 hrs by flow cytometry; format: functional, cell-based; conditions: HeLa S3
Outline: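 HeLa S3 cells exposed 18 h to 1 μM compound, DMSO as vehicle control. Cells then fixed in cold (−20 °C) 70% EtOH (v/v), stained with propidium iodide. DNA content distribution obtained from total fluorescence intensities by quantitative flow cytometry.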

| SMILES | Activity |
| --- | --- |
| COc1cc2occ(-c3cc(OC)c4c(c3OC)OCO4)c(=O)c2cc1OC [GLAZIOVIANIN A] | Active |
| C=CCOc1cc2occ(-c3cc(OC)c4c(c3OC)OCO4)c(=O)c2cc1OC | Active |

Source: ChEMBL document CHEMBL1221375, “Structure-activity relationship study of glaziovianin A against cell cycle progression and spindle formation of HeLa S3 cells” (Bioorg Med Chem Lett, 2010)
